MEKK3 PB1 HTS – MEKK3-MEK5 PB1 interaction, increase or decrease | Q99759 | 290,000 tested, 1.4% active | binding response (% of control), % at 10 µM | bead-based flow cytometry, Alexa488-MEK5 binding to MEKK3; actives lie on both sides; 0 = blocked by unlabeled MEK5, 100 = vehicle;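 active means binding response more than 3 SD above or below the average of its plate-row segment, actives on both sides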;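 further: Alexa488 bead fluorescence after subtracting the streptavidin-only scavenger bead signal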
ATG4B inh – blocks human ATG4B protease cleavage of LC3 substrate; Q9Y4P1; ATG4B cleavage of LC3-PLA2, NBD-HPC fluorescence, 1 h; inhibition, % at 8.33 µM; 340,000 tested, 0.51% active; AID 504462; in the data active means inhibition above about 40%
Target sequence (Q9Y4P1 whole entry, looked up): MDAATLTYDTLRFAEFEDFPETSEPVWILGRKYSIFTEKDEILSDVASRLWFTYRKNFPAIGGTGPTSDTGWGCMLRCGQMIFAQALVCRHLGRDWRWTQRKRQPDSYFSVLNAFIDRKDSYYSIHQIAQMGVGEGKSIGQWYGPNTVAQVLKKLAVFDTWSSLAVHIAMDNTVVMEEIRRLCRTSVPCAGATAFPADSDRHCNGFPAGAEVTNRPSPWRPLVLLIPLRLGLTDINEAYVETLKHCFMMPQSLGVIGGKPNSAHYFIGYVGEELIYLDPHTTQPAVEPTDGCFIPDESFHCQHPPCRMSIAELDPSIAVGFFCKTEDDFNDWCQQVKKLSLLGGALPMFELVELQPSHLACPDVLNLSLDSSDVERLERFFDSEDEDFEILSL
Dynein transport – blocks dynein driven cargo transport along microtubules; AID 1381; 3617.4 mouse cells, GR-EGFP nuclear translocation imaging; test concentration mostly 20 µM; stimulated with dexamethasone, 1 µM; hits give low values; z-score, hits read low; 220,000 tested, 0.47% active;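 active means plate z-score of nuclear minus cytoplasmic receptor signal below a set negative limit, without overly bright fluorescence or cell loss, cut at about -3.5 in these data, passing the limit was not always enough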;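 further: z-score of nuclear minus cytoplasmic ring GR-EGFP intensity difference per well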
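Buffer or medium: tetracycline-free induction medium containing charcoal-stripped FBS / Reagent: dexamethasone agonist, 1.0 µM final, for 30 min / Technique: automated 10x imaging of fixed Hoechst-stained cells / Times: induction 48 h, compound 1 h, agonist 30 min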
B2AR ag – agonists of human beta-2 adrenergic receptor inducing internalization; P07550; Am2.2-beta2AR cells, FAP receptor internalization, flow cytometry; response, % (test concentration not listed); 340,000 tested, 0.43% active; AID 504454;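 active means response above a set limit, near 3 SD of response in nonfluorescent compounds, cut at about 42% in these data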
MEKK2wt PB1 HTS – raises or lowers MEK5 binding to wildtype human MEKK2 PB1 domain; Q9Y2U5; bead flow cytometry, Alexa488-MEK5 binding to MEKK2 WT; actives lie on both sides; binding response (% of control), % at 10 µM; 290,000 tested, 1.1% active; in the data active means binding response below about 67% or above about 130%
MEKK2mut PB1 HTS – signal of MEK5 binding to mutant human MEKK2 PB1 domain | 290,000 tested, 0.35% active | AID 1530 | bead flow cytometry, Alexa488-MEK5 binding to MEKK2 mutant | percent response, % at 10 µM; in the data active means percent response above about 24%, passing the limit was not always enough
MEKK2wt confirm – raises or lowers MEK5 binding to wildtype human MEKK2, retest | binding response (% of control), % at 10 µM | shares compounds with MEKK3 PB1 HTS | bead flow cytometry, Alexa488-MEK5 binding to MEKK2 WT; actives lie on both sides | 5,900 tested, 2.4% active; in the data active means binding response below about 16% or above about 210%; inactive means in between
MEKK2mut-MEK5 – signal of MEK5 binding to mutant human MEKK2, retest; shares compounds with MEKK3 PB1 HTS; bead flow cytometry, Alexa488-MEK5 binding to MEKK2 mutant; percent response, % at 10 µM; 5,900 tested, 2% active; AID 1893; in the data active means percent response mostly above about 71%, no sharp cut-off; inactive means mostly below about 38%;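 further: higher means compound restores mutant binding toward wildtype level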
MEKK3-MEK5 inh – MEKK3-MEK5 PB1 inhibition, single concentration confirmation. shares compounds with MEKK3 PB1 HTS. bead flow cytometry, Alexa488-MEK5 binding to MEKK3; hits give low values. binding response (% of control), % at 10 µM. 5,900 tested, 1.8% active. AID 1894;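 active means binding response below 72% of control, or above a set upper limit, though filed actives all read lower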;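 further: 100% = DMSO only wells and 0% = binding blocked by excess unlabeled MEK5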
An asterisk follows results filed as active; i = inactive; x = no result given; [ ] = another dose, or the depositor's remark. Only some compounds are listed: those with a hit (about 2.9% of all), similar ones and a draw of the others.

SMILES	MEKK3 PB1 HTS	ATG4B inh	Dynein transport	B2AR ag	MEKK2wt PB1 HTS	MEKK2mut PB1 HTS	MEKK2wt confirm	MEKK2mut-MEK5	MEKK3-MEK5 inh
C=CCN(CC(=O)Nc1c(C)cccc1CC)C(=O)SCCC	81.0*[inhibitor]	-9.8	-1.46	2.8	95.0	-9.0	98.0	-1.0	99.0
CNS(=O)(=O)c1ccc2c(c1)NC(=O)C1CCCN21 (stereo unspecified)	153.0*	1.2	0.591	20.8	110.0	0.0	103.0	3.0	101.0
Cc1ccc(C)c(NC(=O)C(OC(=O)c2cc[n+]([O-])cc2)c2ccccc2)c1 (stereo unspecified)	x	-0.5	x	2.6	x	x	x	x	x
CSc1ccc(CN(C)CC(=O)Nc2ccccc2Br)cc1	132.0*	5.1	-0.458	1.6	102.0	-1.0	102.0	0.0	102.0
Oc1ccc(-c2n[nH]c(=S)n2-c2ccc3c(c2)OCCO3)c(O)c1	70.0*[inhibitor]	1.5	-0.819	6.7	85.0	-1.0	105.0	-2.0	97.0
Cc1ccc(C(C(=O)NC2CCCCC2)N2CCOCC2)cc1 (stereo unspecified)	102.0	8.5	-0.0404	10.7	99.0	2.0	x	x	x
CCOc1ccc(S(=O)(=O)N2CCOCC2)cc1NC(=O)CSC(=S)N1CCCC1	x	5.7	x	-9.4	x	x	x	x	x
CSc1ccc(NC(=O)NCCCN2CCC(Cc3ccccc3)CC2)cc1	111.0	2.6	x	18.3	162.0*	30.0*	185.0	40.0	112.0
O=C(CCCSc1ccccc1)Nc1ccc(Cl)c(S(=O)(=O)N2CCOCC2)c1	x	-13.8	x	2.5	x	x	x	x	x
Cc1c(O)ccc(/C(Cc2ccc3ccccc3n2)=N\O)c1O	101.0	-12.8	-0.674	3.7	92.0	0.0	x	x	x
COc1ccc(-c2csc(N(CCCN(C)C)C(=O)c3ccccc3C)n2)cc1	107.0	0.2	x	11.2	143.0*	16.0	149.0	23.0	107.0
COc1ccc(-c2nn(-c3ccccc3)cc2/C=N/N=C(N)N)cc1OC	110.0	-6.5	-0.467	8.8	148.0*	3.0	176.0	35.0	111.0
Cc1cc(C)c2sc(N(CCN(C)C)C(=O)c3c(F)cccc3F)nc2c1	99.0	26.8	-1.39	-1.2	106.0	-1.0	x	x	x
C=CCN1C(=O)/C(=c2\sc3nc(=O)c(Cc4ccccc4)nn3c2=O)c2ccccc21	95.0	-24.6	-0.853	4.3	-4.0*[inhibitor]	-2.0	89.0	-2.0	91.0
Cn1c(=O)c(NC2CCCCC2)c2c3c(cccc31)C(=O)c1ccccc1-2	59.0	-12.7	-6.06	i	37.0*[inhibitor]	-20.0	62.0	-15.0	93.0
CN(CCO)c1cc(N2CCC3(CC2)OCCO3)c2nonc2c1[N+](=O)[O-]	74.0*[inhibitor]	-7.2	-0.599	3.4	105.0	-1.0	98.0	-2.0	100.0
CCN(CC)c1ccc(/C=C(\C#N)c2ccccn2)cc1	99.0	1.8	0.97	-10.9	96.0	-1.0	x	x	x
Cc1cc(C(=O)C(=O)O)c(C)n1-c1ccc(Cl)c(Cl)c1	102.0	-5.1	0.000326	-8.6	98.0	-2.0	x	x	x
COC(=O)N1C(=O)[C@](c2ccccc2)(C2CCCC2)N1C(=O)OC	100.0	6.5	x	-1.3	96.0	30.0*	100.0	-4.0	98.0
CC(=O)c1c(C)[nH]c(C(=O)Nc2ccc(Cl)c(S(=O)(=O)N(C)C)c2)c1C	103.0	-5.0	-0.0526	1.1	98.0	-1.0	x	x	x
CCC(=O)Nc1ccc(C(=O)CSc2nnc(-c3ccc(NS(C)(=O)=O)cc3)n2C)cc1OC	73.0*[inhibitor]	3.5	0.257	-11.4	94.0	-1.0	103.0	4.0	104.0
CC1(C)OC(c2ccccc2)=C/C(=C/C=N/NC(=O)c2ccncc2)O1	98.0	-7.3	1.15	5.3	96.0	-3.0	x	x	x
COc1ccc(C(C(N)=O)c2ncc(C(F)(F)F)cc2Cl)cc1 (stereo unspecified)	150.0*	-10.3	-0.19	-6.1	131.0	7.0	106.0	4.0	105.0
CCc1nnc(NC(=O)CSCc2cc(=O)n3nc(C)sc3n2)s1	100.0	-7.1	x	1.0	105.0	1.0	x	x	x
CCCCC(=O)NC(=S)Nc1cccc(Cl)c1N1CCCCC1	106.0	18.3	-0.416	15.1	108.0	2.0	x	x	x
SMILES	MEKK3 PB1 HTS	ATG4B inh	Dynein transport	B2AR ag	MEKK2wt PB1 HTS	MEKK2mut PB1 HTS	MEKK2wt confirm	MEKK2mut-MEK5	MEKK3-MEK5 inh
Cc1nn(CCC(=O)NNC(=S)Nc2ccc(F)cc2)c(C)c1Br	129.0*	-4.8	0.253	1.0	104.0	0.0	102.0	3.0	102.0
Cn1nnnc1Sc1ncnc2scc(-c3ccc(F)cc3)c12	91.0	-4.9	-2.03	10.1	96.0	-3.0	x	x	x
Cc1ccc(S(=O)(=O)N(CC(=O)Nc2ccc(Cl)c([N+](=O)[O-])c2)C2CCCCC2)cc1	107.0	15.8	0.243	-5.6	146.0*	27.0	132.0	20.0	106.0
CC(Oc1ccc(F)cc1)C(=O)Nc1cccc(-c2nn[nH]n2)c1 (stereo unspecified)	96.0	-6.8	x	-3.1	102.0	5.0	x	x	x
CCn1nc(C)c(NS(=O)(=O)c2ccc(C)cc2)c1C	73.0*[inhibitor]	0.6	-0.692	0.6	88.0	2.0	104.0	7.0	107.0
Cc1cc2ncn(CCC(=O)NC(C)(C)C)c2cc1C	3.0*[inhibitor]	2.4	-0.448	3.6	4.0*[inhibitor]	-46.0	104.0	4.0	105.0
Cn1cc(C(=O)c2ccc(Cl)cc2Cl)cc1C(=O)N/N=C(\N)COc1ccc(F)cc1	100.0	-2.3	-0.749	3.9	99.0	2.0	x	x	x
O=C(CCCC(=O)NN=Cc1ccccc1Cl)NN=Cc1ccccc1Cl	x	-12.3	x	-0.1	x	x	x	x	x
O=C1OC(c2cccc([N+](=O)[O-])c2)C2(CCCC2)C(=O)C12CCCCC2 (stereo unspecified)	142.0*	2.7	0.0912	-0.3	104.0	0.0	93.0	-4.0	95.0
COc1ccc(N=C2NC(=O)/C(=C\C=C\c3ccco3)S2)cc1	99.0	8.0	-1.14	7.9	90.0	-9.0	x	x	x
CCOC(=O)C1=CNS(=O)(=O)NC1c1cccc(O)c1 (stereo unspecified)	x	-0.8	x	-7.8	x	x	x	x	x
Cc1cc(C)c2sc(N(CCCN(C)C)C(=O)CN3C(=O)c4ccccc4C3=O)nc2c1	70.0*[inhibitor]	-4.9	1.45	-2.7	321.0*	82.0*	156.0	37.0	115.0
O=C(NCCc1c[nH]c2ccccc12)C(=O)c1c[nH]c2ccccc12	102.0	6.3	x	9.2	103.0	3.0	x	x	x
O=C(Nc1ccc(Br)cc1)C1CCN(C(=O)c2ccc(F)cc2)CC1	150.0*	1.9	-1.15	2.6	105.0	2.0	98.0	-11.0	96.0
